OXTR potentiate: human OXTR potentiators, primary screen, fluorescence, CHO-OTR cells, Fluo-8 calcium | Oxytocin receptor (Homo sapiens), P30559 | Fluo-8 calcium fluorescence, potentiator mode; 0% = oxytocin EC15, 100% = EC100 | activation, % at 3 µM | actives 0.061% (n = 320,000);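 active = activation above that plate's cutoff, the mean activation of tested compounds plus 3 SD, cut at about 6.6% in these data, passing the limit was not always enough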;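 also: 100% uses oxytocin at 75 nM as the full agonist control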
Target sequence (P30559 whole entry, looked up): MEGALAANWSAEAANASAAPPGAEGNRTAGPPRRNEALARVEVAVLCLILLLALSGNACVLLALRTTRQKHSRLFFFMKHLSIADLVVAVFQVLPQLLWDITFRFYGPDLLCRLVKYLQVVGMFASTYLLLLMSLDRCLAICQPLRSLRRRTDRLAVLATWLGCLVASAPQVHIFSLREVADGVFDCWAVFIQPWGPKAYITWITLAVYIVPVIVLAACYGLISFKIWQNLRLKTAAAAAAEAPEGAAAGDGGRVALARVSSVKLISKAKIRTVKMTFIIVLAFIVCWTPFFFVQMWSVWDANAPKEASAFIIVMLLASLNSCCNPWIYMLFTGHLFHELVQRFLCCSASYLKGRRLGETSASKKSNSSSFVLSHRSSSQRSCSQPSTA
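Material: human OTR in CHO cells. Compound: 3.0 µM, one dose. Timing: compound 6 min at room temperature before oxytocin, 100 s read. Evaluation: % activation of max/min ratio relative to oxytocin controls. Replication: single well per compound, singlicate. Signal: Fluo-8 calcium dye fluorescence.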
OXTR agonist: human OXTR agonists, primary screen, fluorescence, CHO-OTR cells, Fluo-8 calcium; actives 0.32% (n = 320,000); activation, % at 3 µM; AID 2435, 2010; Fluo-8 calcium fluorescence; normalized: DMSO 0%, oxytocin 100%; Oxytocin receptor (Homo sapiens), P30559;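 active = activation above the mean of all tested compounds plus 3 SD, cutoff set per screening run, cut at about 20% in these data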;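 also: peak over basal fluorescence ratio from a 100 s FLIPR kinetic read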
V1R ag counter: agonists of human V1a receptor, primary screen, counter-screen for OXTR agonist project, fluorescence, CHO-V1R cells; AID 2797, 2010; activation, % at 3 µM; Vasopressin V1a receptor (Homo sapiens), P37288; Fluo-8 calcium fluorescence, agonist mode; 0% DMSO, 100% 3 nM vasopressin; actives 0.25% (n = 320,000);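 active = activation above the mean activation of all tested compounds plus 3 SD, per screening run, cut at about 20% in these data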;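 also: signal is peak over basal fluorescence ratio across a 100 second FLIPR read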
CHRM4 PAM: human M4 muscarinic receptor positive allosteric modulators, primary screen, CHO-K1 cells, Fluo-8 calcium fluorescence; Muscarinic acetylcholine receptor M4 (Homo sapiens), P08173; CHO-K1 hM4/Gqi5, ACh EC20; 0% = ACh EC20, 100% = maximal ACh; activation, % at 3 µM; actives 0.4% (n = 360,000);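 active = activation above its plate's cutoff, the mean activation of sample wells plus 3 SD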
CHRM4 antagonist: human M4 muscarinic receptor antagonists, primary screen, CHO cells, Fluo-8 calcium fluorescence | Muscarinic acetylcholine receptor M4 (Homo sapiens), P08173 | CHO-hM4 cells, ACh EC80 | inhibition, % at 3 µM | actives 0.73% (n = 360,000);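 active = inhibition above its plate's cutoff, the mean inhibition of sample wells plus 3 SD, cut at about 27% in these data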;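 also: 0% = acetylcholine EC80 with DMSO and 100% = DMSO without agonist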
CHRM4 agonist: human M4 muscarinic receptor agonists, primary screen, CHO-K1 cells, Fluo-8 calcium fluorescence; Muscarinic acetylcholine receptor M4 (Homo sapiens), P08173; CHO-K1 hM4/Gqi5; vehicle 0%, full acetylcholine response 100%; activation, % at 3 µM; actives 0.14% (n = 360,000); AID 624127, 2012;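 active = activation above the run mean over all test wells plus 3 SD, cut at about 32% in these data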;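 also: peak over basal fluorescence ratio per well then scaled between controls; 0% = DMSO wells and 100% = acetylcholine at EC100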
Numbers without * were called inactive; nt = no result shown. In the library only some 1.5% were active in any assay of this set; here they are far more common.

SMILES	OXTR potentiate	OXTR agonist	V1R ag counter	CHRM4 PAM	CHRM4 antagonist	CHRM4 agonist
CC(C)(C)c1ccc(OCCC(=O)OCC(=O)N2c3ccccc3NC(=O)C2(C)C)cc1	-12	0	3	-13	59*	24
Cc1onc(-c2ccccc2)c1C(=O)NNC(=S)NC(=O)c1ccc2c(c1)OCO2	-19	27*	53*	-10	5	70*
CN1C[C@@H]2C(c3ccccc3)C3(c4ccc(C#N)cc4)CC2(C3)[C@H]1c1ccccc1 (stereo partly specified)	6	-1	-1	8	-1	0
OC(COC(c1ccccc1)c1ccccc1)CN1CCN(c2cccc(Cl)c2)CC1 (stereo unspecified)	-9	2	0	-9	17	0
COc1cc(Cl)c(C)cc1NC(=O)CCN1C(=O)NC(C)(C)C1=O	nt	nt	nt	4	-2	0
CCN1/C(=C/C=C/c2oc3ccc4ccccc4c3[n+]2CC)Oc2ccc3ccccc3c21	-6	39*	45*	nt	nt	nt
CN(C)S(=O)(=O)c1ccc2c(c1)/C(=C/c1cc3c([nH]1)CCCC3)C(=O)N2	-12	35*	25*	-1	5	5
Nc1ccc(-c2c3ccc(=O)cc-3oc3cc(O)ccc23)cc1C(=O)O	-26	292*	261*	-24	63*	548*
O=C1c2cccc3c(N4CCCCC4)ccc(c23)C(=O)N1c1ccccc1O	-36	43*	41*	-17	35*	39*
CCOC(=O)c1ccc(NC(=O)CSc2nc3ncccc3[nH]2)cc1	-10	7	7	4	-16	5
COC(=O)c1ccc2nc(-c3ccc(F)cc3)c(Cc3cccc(F)c3)n2c1	nt	nt	nt	-10	6	4
CNC(=O)c1c(NC(=O)C2=COCCO2)sc(C)c1C	2	-1	0	10	-4	-1
CC1(c2ccc(OC(F)F)cc2)NC(=O)N(CC(=O)Nc2ccc(OC(F)F)cc2)C1=O (stereo unspecified)	-16	40*	28*	-7	16	38*
COc1cc(OC)c(C(=O)c2ccccc2[N+](=O)[O-])c(OC)c1	nt	nt	nt	-5	3	0
CC(=O)Nc1cc(-c2cccc(N)c2)cn2c(-c3ccccc3)cnc12	nt	nt	nt	2	2	4
Cc1ccc(NS(=O)(=O)c2ccc(C3CCCCC3)cc2)cc1	-12	8	17	-18	49*	12
COc1ccc(OC)c(NC(=O)COc2ccc3c(c2)CCC3)c1	-9	-2	-1	5	-8	0
O=C(COc1ccccc1C(=O)NCc1ccncc1)Nc1ccc(Br)cc1	-27	2	8	-2	4	10
COc1ccccc1-n1c(-c2ccccc2)c[n+]2c1CCc1ccccc1-2	-9	-1	1	-17	34*	1
CCc1nc2ccc(C(=O)Nc3cccc(NS(C)(=O)=O)c3)cn2c1N(C)CCCc1ccccc1	nt	nt	nt	-13	54*	7
CC(=O)c1cccc(S(=O)(=O)N2CCC(C(=O)O)(c3ccccc3)CC2)c1	-16	0	0	16*	-31	0
Cc1ccccc1OCC(=O)NCCCNC(=O)c1ccccn1	-10	1	1	16*	-15	1
O=C(CN1C(=O)NC2(CCCCC2)C1=O)Nc1cccc2ncccc12	-7	3	1	24*	-25	0
CCOC(=O)[C@@H]1[C@H]2COc3ccc(Br)cc3[C@@H]2N2C(=O)N(c3ccc(F)cc3)C(=O)[C@]12C	-2	-1	0	8	-2	1
O=C1CN(C(=O)COC(=O)c2ccccc2O)c2ccccc2N1	4	0	0	1	-4	1
SMILES	OXTR potentiate	OXTR agonist	V1R ag counter	CHRM4 PAM	CHRM4 antagonist	CHRM4 agonist
N#C/C(=C/c1ccc(N2CCOCC2)o1)c1ccc(Br)cc1	-14	6	1	-14	36*	12
COCCNC(=O)c1cccc(OC2CCN(Cc3ccc(C(=O)OC)cc3)CC2)c1	10	1	-1	-15	60*	0
COCCn1c(=NC(=O)CCS(=O)(=O)c2ccccc2)sc2cc(C)ccc21	0	-2	0	-3	2	1
CCCS(=O)(=O)N1CCN(C(=O)c2ccco2)CC1	-17	1	1	20*	-3	1
O/N=C(\Cn1ccnc1)c1ccccc1	nt	nt	nt	3	4	0
CC1(c2nnnn2-c2ccc3c(c2)OCCO3)CCC(=O)N1CCc1ccccc1F (stereo unspecified)	nt	nt	nt	0	6	1
CCNC(=S)NNC(=O)c1csc2c1CCCC2	-7	-1	-1	20*	-6	2
CC(C)c1ccc(-n2c(-c3ccccc3)c[n+]3c2CCc2ccccc2-3)cc1	nt	nt	nt	-20	29*	8
CC1CCCCN1C(=O)CSc1nnc(Cc2ccccc2)n1C (stereo unspecified)	-6	-1	2	5	-2	1
CCOC(=O)c1c(C)nc2sc3c(=O)n(-c4ccc(C)cc4)cnc3c2c1-c1ccc(OC)cc1	-2	0	1	-3	4	0
Cc1nc2ccccc2nc(C)c1=NOCc1ccc(C#N)cc1	-13	-1	0	19*	-1	2
COc1ccc(C(=O)NNC(=S)NC(=O)c2ccc(Cl)cc2)cc1	-22	71*	76*	nt	nt	nt
C[N+](C)(C)C/C=C1/COCO1	-4	2	0	-3	9	42*
C[C@H]1COC(=O)CC/C=C\C[C@H](CC(=O)N(CCO)Cc2ccccc2)C(=O)N1	-8	1	0	13	3	1
CC(=O)c1cccc(NC(=O)NCCc2ccc(Cl)cc2)c1	-5	2	2	16*	0	9
CCN1CCN(c2ccc(S(=O)(=O)N3CCCCC3)cc2NC(=O)/C=C/c2ccc(Cl)cc2)CC1	nt	nt	nt	0	2	4
CCN(CC)S(=O)(=O)c1ccc(N2CCOCC2)c(NC(=O)c2cccc3ccccc23)c1	-11	5	7	-24	30*	14
CN(c1ccccc1)S(=O)(=O)c1cccc(NC(=O)CSc2nncs2)c1	-20	18	9	-24	27*	15
